Compound activity as filed in PubChem BioAssay.
This is a sample that favours compounds with a hit; in the whole collection about 2.3% have one here.
MT1-MMP act inh: inhibitors of human MT1-MMP activation. P50281. HT1080 RFP-PRO-GFP cells, GFP/RFP ratio fluorescence, overnight; percent of plate control window, DMSO zero. GFP/RFP ratio change, % at 20 µM. hit rate 0.061% among 360,000. AID 651647;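 active = GFP/RFP ratio change of at least 30% with cell ATP level not reduced by more than half and red fluorescence within 50% of control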
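Assay system – RFP-PRO-GFP reporter HT1080 cells · Compound dosing – single dose of 20 µM compound, 1% DMSO final · Incubation – overnight compound exposure at 37 °C · Measure – GFP/RFP fluorescence ratio · Benchmarks – DMSO wells and RFP-L50D-GFP cells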
SUMO1-SIM PPI: alters human SUMO1 binding to SIM partners. P63165. SUMO1 binding to a labelled peptide, TR-FRET, 1 h. inhibition, % at 20 µM. hit rate 0.33% among 360,000. AID 602429; in the data active = inhibition above about 37%
Target sequence (P63165 whole entry, looked up): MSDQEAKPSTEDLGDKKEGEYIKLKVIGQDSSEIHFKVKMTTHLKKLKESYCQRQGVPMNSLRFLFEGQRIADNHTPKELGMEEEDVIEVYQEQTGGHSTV
SKN-1 block: inhibitors of C. elegans SKN-1; C. elegans VP596 Pgst-4::GFP/RFP ratio, acrylamide-induced, 24 h; inhibition, % at 21.8 µM; hit rate 0.49% among 360,000;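 active = interference check ratio from 0.5 to 1.5 plus GFP to RFP signal ratio inhibition reaching or exceeding a fixed threshold, cut at about 30% in these data, passing the limit was not always enough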
CSN deneddyl inh: inhibitors of human CSN-mediated cullin deneddylation | Purified CSN, SCF-Nedd8-OG deneddylation, fluorescence polarization | Q92905 | hit rate 0.38% among 360,000 | AID 651999 | inhibition, % at 12.5 µM;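 active = pattern-corrected inhibition above about 35%, with an unprinted fluorescence ratio check between 0.5 and 1.5, limit read from the data, passing the limit was not always enough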;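 note: 0% = enzyme with substrate and 100% = substrate without enzyme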
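Assay system: purified human Csn5 enzyme expressed in HEK293T cells; measure: % inhibition; also added: SCFSkp2-Nedd8OG substrate at 10 nM final; technique: fluorescence polarization; times: reaction 90 min, room temperature; medium: Tris buffer pH 7.5, NaCl, DTT, Tween-20, trehalose, ovalbumin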
Rpn11 inh: inhibitors of human proteasome Rpn11; human 26S proteasome, Ub4-pepOG fluorescence polarization; 20S core pre-blocked with epoxomicin; hit rate 0.59% among 360,000; inhibition, % at 20 µM;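 active = inhibition at 20 µM, scaled to each plate's controls, above about 33%, limit read from the data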
DNMT1 block: DNMT1 (human) enzyme inhibition; inhibition (reported as % activation of signal), % at 10 µM; P26358; DNMT1 molecular beacon, Hinp1I cleavage, fluorescence; hit rate 0.83% among 360,000; in the data active = inhibition above about 50%
Rpn11 inh conf: confirmation of human proteasome Rpn11 inhibitors; shares compounds with Rpn11 inh; purified human 26S proteasome, Ub4-pepOG fluorescence polarization; proteasome pretreated with epoxomicin; inhibition, % at 20 µM; hit rate 29% among 1,900; AID 602318
MMP-2 inh: MMP-2 (human) inhibition counter-screen | inhibition, % at 20 µM | shares compounds with Rpn11 inh | AID 602330 | hit rate 4% among 1,900 | recombinant MMP-2, FRET peptide cleavage fluorescence;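 note: human MMP-2 activated beforehand with APMA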
Thrombin inh: counter-screen for RPN11 inhibitors: inhibition of bovine thrombin; hit rate 13% among 1,900; bovine thrombin cleavage of Ub4-pepOG, fluorescence polarization; AID 602333; shares compounds with Rpn11 inh; inhibition, % at 20 µM;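 active = mean inhibition at least 40% at 20 µM, or signal 3 deviations below plate average, so some actives read negative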;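 note: plate controls were thrombin with DMSO for no effect and buffer wells lacking thrombin for full effect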
Target sequence (P00735 whole entry, looked up): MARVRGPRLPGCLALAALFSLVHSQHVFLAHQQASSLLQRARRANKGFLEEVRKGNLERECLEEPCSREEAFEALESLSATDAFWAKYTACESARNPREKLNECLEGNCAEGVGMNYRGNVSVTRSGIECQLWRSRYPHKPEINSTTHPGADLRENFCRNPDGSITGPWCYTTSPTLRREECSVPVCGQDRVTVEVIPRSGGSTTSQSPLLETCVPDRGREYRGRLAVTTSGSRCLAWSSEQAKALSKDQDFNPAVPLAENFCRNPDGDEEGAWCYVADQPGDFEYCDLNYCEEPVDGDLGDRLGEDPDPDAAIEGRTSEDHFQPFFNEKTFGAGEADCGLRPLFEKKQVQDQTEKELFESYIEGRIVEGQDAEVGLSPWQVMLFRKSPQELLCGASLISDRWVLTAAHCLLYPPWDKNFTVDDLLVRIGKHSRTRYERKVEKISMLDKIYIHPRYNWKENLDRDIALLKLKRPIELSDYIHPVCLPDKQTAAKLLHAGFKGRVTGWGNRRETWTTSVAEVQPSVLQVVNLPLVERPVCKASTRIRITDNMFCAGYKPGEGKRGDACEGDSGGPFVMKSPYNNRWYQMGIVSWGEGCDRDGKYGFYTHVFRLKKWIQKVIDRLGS
* = called active by the depositor; x = no result given; + = active, no number. Cut-off read from the data, not from the text of the source, unless noted: active = inhibition above about 40%; inactive = the rest.

SMILES	MT1-MMP act inh	SUMO1-SIM PPI	SKN-1 block	CSN deneddyl inh	Rpn11 inh	DNMT1 block	Rpn11 inh conf	MMP-2 inh	Thrombin inh
CC(=O)c1ccc(-c2cnc3c(NC=O)cc(-c4cnn(C)c4)cn23)cc1	-12.5	-13.3	9.5	4.7	2.3	-3.2	x	x	x
O=C1NC(=S)NC1=Cc1ccc2c(c1)CCC2	-1.9	-19.5	-6.6	2.8	46.2*	-20.8	-13.0	29.0	-13.7
CN1CCCNc2nc3ccccc3nc21	-18.6	-6.2	-0.2	9.8	45.6*	0.8	-3.2	-49.4	-7.6
Cc1cc(OC(=O)c2ccc(Cl)cc2Cl)nc(C)n1	3.0	-2.3	21.3	-3.9	+	-2.9	-2.2	-46.1	5.5
CCC1(c2ccc(F)cc2)NC(=O)N(CC(=O)Nc2ccc(-c3nc4ccc(C)cc4s3)cc2)C1=O (stereo not drawn)	3.6	1.1	8.3	0.2	47.2*	-8.0	38.4	7.9	11.3
COc1ccc(CN2C(=O)CSCC2(C)C(=O)Nc2ccc3c(c2)OCCO3)cc1 (stereo not drawn)	1.9	2.8	7.1	-2.6	x	x	x	x	x
O=C(NCc1ccccc1)c1cc(C2CCCN(S(=O)(=O)c3ccccc3)C2)on1 (stereo not drawn)	-2.1	-0.8	9.1	3.0	0.1	-6.4	x	x	x
O=C(Cn1c(C(F)(F)F)nc2ccccc21)N1CCCC1	-7.9	2.5	10.8	2.6	74.8*	3.0	-20.1	-34.6	-17.4
CC(=O)c1cn(CC(=O)NCc2ccc3c(c2)OCO3)c2ccccc12	1.3	1.7	11.6	6.0	93.2*	-4.4	-16.0	-7.5	-15.9
C=CCSc1nnc(-c2cccc3ccccc23)o1	7.0	-10.3	-3.5	2.7	-5.7	1.8	x	x	x
Cc1cc(O)c(C(C)C)cc1N=Cc1ccccc1O	-7.1	-2.7	1.6	8.5	45.2*	-5.1	25.1	-20.4	24.0
Cc1ccc(C(=O)/C=C/c2ccc(-c3ccc(C)cc3)o2)cc1	-18.8	0.1	-0.8	3.4	42.9*	3.5	18.4	0.5	-12.6
COc1ccc2c(c1)c(=O)oc1cc(OCC(=O)NC3CC3)ccc12	-1.1	-8.0	-14.1	3.3	10.2	40.5	x	x	x
CSCCC(NC(=O)c1ccco1)C(=O)OC(C)C(=O)NC(=O)NC1CCCCC1 (stereo not drawn)	4.9	3.9	-2.2	-1.6	94.8*	-0.9	-3.4	5.6	-0.2
N/C(=N\OC(=O)/C=C/c1ccccc1)c1ccc(Cl)cc1	0.9	-4.7	25.4	-8.4	-1.6	4.5	x	x	x
Cc1cc(C)c(S(=O)(=O)N2C[C@H]3CON(C)[C@H]3C[C@H]2c2ccc(N3CCCCC3)cc2)c(C)c1	-6.6	-1.2	13.0	13.7	76.9*	0.9	96.0*	-25.9	86.8*
Oc1c(C(c2ccccn2)N2CCCCC2)cc(Cl)c2cccnc12 (stereo not drawn)	-8.9	-9.5	3.0	-3.4	28.1	-7.1	x	x	x
CN1CCC(N2CCN(C3CN(C4CCCCC4)S(=O)(=O)C3)CC2)CC1 (stereo not drawn)	2.3	0.7	-12.7	-1.9	-3.0	-0.1	x	x	x
CCCCC[C@@H](C)N1C[C@@H](COCc2ccccc2)Oc2cc(N3CCC[C@@H]3COC)ccc2S1(=O)=O	-7.4	7.7	18.8	-5.0	x	x	x	x	x
Cc1onc(-c2c(F)cccc2Cl)c1C(=O)OCC(=O)c1c[nH]c2ccccc12	-4.7	11.7	7.8	0.5	57.7*	-7.2	20.0	-28.2	-11.3
CN1OC[C@@H]2CN(C(=O)Nc3ccccc3)[C@H](c3ccc(N4CCCCC4)cc3)C[C@@H]21	2.4	-2.9	8.5	4.2	6.2	2.4	x	x	x
COc1cccc(CN2c3ccc(Br)cc3C(=O)CS2(=O)=O)c1	10.2	8.2	9.7	1.7	94.3*	-32.1	-4.6	-25.1	-10.3
O=c1cc(Cl)[nH]c(=O)n1CCNc1ncc(C(F)(F)F)cc1Cl	-21.3	2.8	-1.7	36.6*	81.9*	-3.8	99.1*	7.1	87.0*
CCN(CC)c1ccc2cc(C(N)=O)c(=O)oc2c1	-13.7	-22.4	15.3	11.5	40.3*	0.7	10.7	-43.2	5.4
Cc1ccsc1C1C(C(=O)O)c2ccccc2C(=O)N1C (stereo not drawn)	-3.1	2.2	17.6	-1.5	145.9*	-3.5	-10.0	-43.3	-14.2
SMILES	MT1-MMP act inh	SUMO1-SIM PPI	SKN-1 block	CSN deneddyl inh	Rpn11 inh	DNMT1 block	Rpn11 inh conf	MMP-2 inh	Thrombin inh
CN1C(=O)[C@H]2[C@@H](c3ccc(C(F)(F)F)cc3)N[C@]3(CCCN(CC4CCCCC4)C3=O)[C@H]2C1=O	2.4	2.6	14.6	0.9	-18.7	1.4	x	x	x
O=C(Cn1ccc(=O)[nH]c1=O)c1ccc([N+](=O)[O-])o1	1.4	-22.9	-5.9	0.0	1.7	2.6	x	x	x
O=C(NC(Sc1ccc(Cl)cc1)C(=O)O)c1ccccc1 (stereo not drawn)	-4.6	6.9	13.4	0.1	-8.6	11.1	x	x	x
COc1ccc(CCn2c(N)c(C(=O)NCc3ccco3)c3nc4ccccc4nc32)cc1	-29.0	7.8	-0.4	11.1	41.2*	-35.3	-1.7	30.6	25.3
COc1ccccc1-c1csc(C(C)(O)c2ccccc2)n1 (stereo not drawn)	0.6	2.3	14.9	3.5	-5.1	-3.0	x	x	x
COc1ccc(C2=Nc3ccccc3NC(=O)C2N(C(=O)c2cnc(C)cn2)c2ccc(N3CCOCC3)cc2)cc1 (stereo not drawn)	1.1	1.9	6.3	1.0	-0.4	1.3	x	x	x
NC(=O)[C@@H]1CCCCNc2c(F)cc([N+](=O)[O-])cc2C(=O)N[C@@H](CCCN=C(N)N)C(=O)NCC(=O)N1	3.4	-58.8	11.9	4.2	0.3	-22.1	x	x	x
COC(=O)/C=c1/s/c(=C(/C#N)C(=O)N2CCOCC2)n(-c2ccccc2)c1=O	6.3	-12.8	17.1	3.4	3.7	-1.8	x	x	x
Cc1ccc(S(=O)(=O)Nc2ccccc2-c2ccccc2)cc1	-0.2	1.6	-8.7	-4.2	33.4*	-3.8	-24.7	13.4	-13.7
Cc1cccc(C)c1N1C(=O)c2ccccc2NC(=O)C1C(=O)NCCOc1ccccc1 (stereo not drawn)	1.6	5.6	4.5	-2.1	x	x	x	x	x
Cn1cc(S(=O)(=O)CC(=O)N2CCCc3ccccc32)c2ccccc21	0.1	5.3	21.0	0.5	69.5*	4.2	-3.2	-27.8	-4.3
CC(=O)c1sc2nc(CSc3nncn3C)[nH]c(=O)c2c1C	-6.9	0.3	-14.8	-1.4	44.4*	-0.6	4.0	-74.0	7.7
CCOC(=O)c1cccc(Nc2nc(-c3cccnc3)nc3ccccc23)c1	-21.2	2.0	4.1	3.0	16.5	-16.1	x	x	x
